From PubChem BioAssay
Jurkat NFkB inh: inhibitors of induced NF-kB luciferase reporter, primary screen, TCR NF-kB activation inhibitor project, cell-based, luminescence, uHTS; inhibition, % at 4 µM; Jurkat, PMA/ionomycin-induced NF-kB luciferase reporter; actives 0.53% (n = 330,000); in the data active = inhibition above about 50%
697 NFkB inh: inhibitors of PMA/ionomycin-induced NF-kB reporter, 697 cells, primary screen, B-cell NF-kB inhibitor project, cell-based, luminescence, uHTS. 697 B-cell NF-kB luciferase reporter, 16 h. AID 435022, 2010. actives 0.33% (n = 330,000). inhibition, % at 4 µM; in the data active = inhibition above about 35%
JMJD2C inh: inhibitors of GASC-1 histone demethylase, primary screen, biochemical, fluorescence, DELFIA europium; Lysine-specific demethylase 4C (Homo sapiens), Q9H3R0; inhibition, % at 2.35 µM; GST-JMJD2C(1-420) H3K9me3 demethylation; actives 0.069% (n = 330,000);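 active = more than half of a compound's replicate wells show inhibition beyond 50%, single wells judged on their own value; inconclusive = some, but no more than half, of replicates pass 50% inhibition; inactive = no replicate passes 50% inhibition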;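 also: signal counts dimethyl H3K9 product captured on neutravidin plate; 0% = median of DMSO wells and 100% = 0.3 times that DMSO median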
NR2E3 ag-1: inhibitors of NR2E3-RetCOR corepressor binding, primary screen, NR2E3 agonist project, biochemical, TR-FRET, GST-NR2E3, biotin-RetCOR; 1536-well; inhibition of corepressor binding, % at 4.78 µM; actives 0.12% (n = 320,000); AID 2300, 2010;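 active = percent inhibition above the cutoff of mean plus 3 SD of all tested compounds, set per screening campaign, cut at about 20% in these data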;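 also: 0% = DMSO wells and 100% = biotin wells as full block of FRET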
Target sequence (Q9Y5X4 whole entry, looked up): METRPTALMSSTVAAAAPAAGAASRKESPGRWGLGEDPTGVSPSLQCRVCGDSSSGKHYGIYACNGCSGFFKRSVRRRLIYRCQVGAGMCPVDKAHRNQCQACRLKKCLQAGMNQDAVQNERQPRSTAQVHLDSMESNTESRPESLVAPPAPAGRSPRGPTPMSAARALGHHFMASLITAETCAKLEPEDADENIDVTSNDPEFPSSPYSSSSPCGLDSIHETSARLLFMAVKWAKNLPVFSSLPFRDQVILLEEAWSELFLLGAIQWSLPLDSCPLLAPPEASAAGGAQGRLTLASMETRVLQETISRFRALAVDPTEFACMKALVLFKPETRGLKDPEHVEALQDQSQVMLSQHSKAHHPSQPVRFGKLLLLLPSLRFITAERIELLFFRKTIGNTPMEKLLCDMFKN
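Material – GST-tagged NR2E3 plus biotinylated RetCOR corepressor · Quantity – NR2E3 fusion 1.35 nM · Times – 5 h incubation at 4 °C · Medium – pH 7.5 Tris-based buffer · Technique – TR-FRET, Eu(K)-anti-GST donor, streptavidin-D2 acceptor, ex 340, em 617/671 nm · Benchmarks – high control biotin, low control 0.6% DMSO · Format – 1536-well plates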
GalR3 antagonist: GalR3 antagonists in HEK293 cells, primary screen, cell-based, fluorescence readout; Galanin receptor type 3 (Homo sapiens), O60755; HEK293 GalR3-CNG cAMP membrane potential fluorescence; galR3 body fused to GalR1 C-terminus; inhibition, % at 3 µM; actives 0.44% (n = 360,000); AID 651719, 2012;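 active = inhibition above the screen-wide average plus 3 SD, cut at about 13% in these data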;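 also: forskolin and galanin both at EC90 stimulate the cells; cAMP rise reported by CNG channel membrane potential dye signal; 0% = forskolin plus galanin with DMSO and 100% = forskolin alone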
Target sequence (O60755 1-299 limits assumed): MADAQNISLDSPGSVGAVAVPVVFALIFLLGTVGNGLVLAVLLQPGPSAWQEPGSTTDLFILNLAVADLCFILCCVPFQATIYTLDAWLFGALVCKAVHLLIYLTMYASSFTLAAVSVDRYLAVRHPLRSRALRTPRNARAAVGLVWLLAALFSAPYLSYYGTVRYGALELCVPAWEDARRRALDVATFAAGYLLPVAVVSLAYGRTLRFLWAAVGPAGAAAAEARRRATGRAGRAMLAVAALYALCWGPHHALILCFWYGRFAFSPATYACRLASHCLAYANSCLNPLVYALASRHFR
NR2E3 ag-2: NR2E3 agonists in two-hybrid cells, primary screen, cell-based, luminescence, CHO-S, Gal4-NCOR/VP16-NR2E3; Photoreceptor-specific nuclear receptor (Homo sapiens), Q9Y5X4; luciferase; inhibition of corepressor binding, % at 3.98 µM; actives 0.35% (n = 360,000); AID 602229, 2012;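 active = inhibition above the mean of all tested compounds plus 3 SD, cut at about 70% in these data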;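 also: 0% = DMSO with NR2E3 transfected cells and 100% = cells lacking NR2E3 construct; higher means lower luciferase signal from less NR2E3 corepressor binding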
GalR3 conf: GalR3 antagonist hit confirmation, cell-based, fluorescence, triplicate; shares compounds with GalR3 antagonist; HEK293 GalR3 CNG cAMP biosensor, membrane potential fluorescence; galR3 fused to GalR1 carboxy tail; challenged with forskolin and galanin at EC90; inhibition, % at 3 µM; actives 59% (n = 1,600);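 active = inhibition above the primary screen's cutoff, the mean inhibition of all screened compounds plus 3 SD, cut at about 13% in these data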;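 also: 0% = forskolin plus galanin and 100% = forskolin alone with DMSO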
CNG parental: nonspecific cAMP agonists in parental HEK-CNG cells, counter-screen for GalR3 antagonist project, cell-based, fluorescence, high throughput; HEK293-CNG parental cells, cAMP membrane potential fluorescence; normalised: DMSO wells 0%, forskolin wells 100%; shares compounds with GalR3 antagonist; actives 10% (n = 1,600); activation, % at 3 µM; in the data active = activation above about 1.3%
* = called active by the depositor; i = inactive; ? = inconclusive; . = not tested or not shown; ! = a repeat was not active. Hits are enriched below; roughly 1.5% of the tested compounds scored in any of these assays.

SMILES | Jurkat NFkB inh | 697 NFkB inh | JMJD2C inh | NR2E3 ag-1 | GalR3 antagonist | NR2E3 ag-2 | GalR3 conf | CNG parental
O=C(NC(Nc1ncc(S(=O)(=O)c2ccc([N+](=O)[O-])cc2)s1)(C(F)(F)F)C(F)(F)F)c1ccc(Cl)cc1 | 2.7 | 4.5 | -5.1 | -2.6 | 72.7* | 46.0 | 40.7* | -0.1
O=C(Nc1ccc2[nH]c(=S)sc2c1)c1ccccc1 | -59.1 | -48.7 | 0.8 | -1.6 | -4.2 | -87.4 | . | .
CCCCCC(=O)NNC(=S)NC(C)=O | 3.1 | -0.1 | 1.0 | -1.5 | 12.9* | -0.2 | 1.7 | 0.0
O=C1COc2ccc(C(=O)COC(=O)c3cc(S(=O)(=O)N4CCOCC4)ccc3F)cc2N1 | 2.5 | -8.6 | -9.4 | -2.1 | 55.3* | -7.6 | 33.7* | -0.1
Oc1ccc(-c2n[nH]c(C(F)(F)F)c2-c2ccccc2)c(O)c1 | 46.2 | -28.6 | 9.1 | 1.2 | 47.5* | 76.3* | 89.4* | -1.8
O=C(COc1ccc2c(c1)oc(=O)c1ccccc12)NC(Cc1ccc(Cl)cc1)C(=O)O (configuration not stated) | -7.9 | -8.7 | ? | -0.8 | 26.2* | -14.3 | 3.8 | 0.1
CCC(CC)C(=O)Nc1ccc([N+](=O)[O-])cn1 | -11.5 | 7.7 | 0.5 | -2.3 | 16.1* | 10.1 | 23.8* | 0.6
c1ccc(Nc2nc(NCC3CCCO3)c3ccccc3n2)cc1 (configuration not stated) | 13.4 | -48.1 | -1.5 | -0.1 | 1.8 | 6.3 | . | .
COc1cc(NC(=O)CCCl)cc(-n2cnnn2)c1 | 22.0 | 16.3 | 5.2 | 2.5 | -4.0 | 1.8 | . | .
O=C(NC1CCC(O)CC1)c1ccc(-c2ccc([N+](=O)[O-])cc2)o1 (configuration not stated) | -9.7 | -5.5 | 9.8 | -0.6 | 5.6 | -36.7 | . | .
CCn1c2ccccc2c2cc(NC(=O)C(C)OC(=O)c3ccc(NC(=O)CC#N)cc3)ccc21 (configuration not stated) | -0.2 | 10.9 | -3.3 | 4.0 | -6.7 | 7.7 | . | .
COCCCN1C(=O)c2ccc(C(=O)OCC(=O)N(C)c3ccccc3)cc2C1=O | -7.8 | 12.9 | 1.5 | 3.0 | . | -17.0 | -0.6 | -0.1
O=C(COC(=O)C(O)C(O)C(=O)OCC(=O)c1ccc(C(F)(F)F)cc1)c1ccc(C(F)(F)F)cc1 (configuration not stated) | 3.8 | 3.2 | -1.8 | -1.2 | 12.7* | -39.5 | 9.6 | 0.3
CCOc1ccccc1C1NC(=O)c2ccccc2N1 (configuration not stated) | . | . | . | . | 12.6* | 2.5 | 12.9* | 1.4*
CN=C1CC(SC)=C1c1ccc(C)cc1 | -3.6 | 12.0 | 1.2 | 0.0 | -3.0 | -20.7 | . | .
COc1ccc(CCN2C(=O)CSC2c2ccc(OC)c(OC)c2)cc1OC (configuration not stated) | -3.9 | -18.9 | 0.0 | -0.7 | -3.8 | 16.4 | . | .
COc1ccc(NC(=O)C2(C)Cc3c(-c4cccc(NC(C)=O)c4)ccnc3O2)cn1 (configuration not stated) | . | . | . | . | 2.5 | -20.9 | . | .
O=C(OCc1cc(=O)oc2cc(O)ccc12)c1cc(S(=O)(=O)N2CCOCC2)ccc1F | 26.0 | 12.1 | 3.5 | -3.5 | 34.4* | -1.9 | 55.0* | 0.6
O=C(N/N=C/c1c(O)ccc2ccccc12)Nc1ccccc1 | 0.6 | -31.9 | -2.6 | -1.5 | -3.0 | . | . | .
CC(C)c1c(O)c2c(n(-c3ccccc3)c1=O)CCCC2 | 4.0 | -4.5 | 9.4 | 0.1 | . | -21.1 | 3.4 | 1.9*
CC(C)CC(OC(=O)c1ccco1)C(=O)NC1CCCC1 (configuration not stated) | -16.3 | 2.5 | -11.0 | 1.8 | -5.1 | 9.9 | . | .
O=C(O)c1ccccc1NS(=O)(=O)c1cccc(-n2sc3ccccc3c2=O)c1 | 6.7 | -1.8 | -284.4 | 3.9 | 33.2* | -46.3 | 23.3* | -0.1
O=Cc1cn(-c2ccccc2)nc1-c1cc2cc(O)ccc2oc1=O | 0.9 | 6.1 | -0.6 | 3.9 | -4.0 | 4.7 | . | .
Cc1oc(-c2ccccc2)cc1C(=O)Nc1cccc(/C=C/C(=O)O)c1 | 11.3 | 6.6 | -28.3 | . | 74.7* | -32.0 | 111.3* | 0.3
CCCCCCCN1CCC(=O)N([C@H](CO)c2ccccc2)CC1 | -12.7 | 15.5 | 1.0 | -0.4 | -3.3 | -2.4 | . | .
SMILES | Jurkat NFkB inh | 697 NFkB inh | JMJD2C inh | NR2E3 ag-1 | GalR3 antagonist | NR2E3 ag-2 | GalR3 conf | CNG parental
CC(Oc1ccc(Cl)cc1)/C(N)=N/O (configuration not stated) | -10.9 | -11.5 | i | -2.5 | 15.6* | 2.8 | 5.5 | -0.4
Cc1ccc(Nc2cc(Cl)nc(N)n2)c([N+](=O)[O-])c1 | . | . | . | . | -4.6 | 10.8 | . | .
CCOC(=O)c1cc[n+](CC(=O)c2ccc(F)cc2)cc1 | -5.2 | -19.1 | -3.0 | 0.7 | 14.6* | -13.6 | 3.0 | 0.1
COc1ccc(S(=O)(=O)NC(=O)C2(C)CCN2C(=O)Cc2cc(F)ccc2F)cc1 (configuration not stated) | . | . | . | . | -7.2 | -18.1 | . | .
CC(C)(C)C(=O)NC(=S)NNC(=O)c1ccc(Cl)cc1Cl | -3.4 | -4.0 | -0.3 | 0.0 | 15.9* | 18.4 | 13.4* | 0.2
COc1cccc(CN(C)C(=O)CNC(=O)c2ccc(-c3ccccc3)cc2)c1OC | 37.0 | 1.6 | -2.8 | 1.5 | 53.3* | 38.2 | 116.1* | -0.9
Cc1cc(OCC(=O)Nc2ccncc2)cc(C)c1Cl | 46.2 | 16.2 | 1.1 | -2.6 | 15.9* | 0.3 | 37.2* | 0.0
Nc1nc(=S)c2ncn([C@@H]3O[C@H](CO)[C@@H](O)[C@H]3O)c2[nH]1 | 45.4 | 4.7 | . | -1.8 | 3.3 | 26.7 | . | .
CC1CC(=O)NN=C1c1ccc(N(C)C)c([N+](=O)[O-])c1 (configuration not stated) | -4.2 | 7.6 | -1.1 | 0.1 | 60.0* | -1.2 | 69.3* | 0.0
Cc1ccccc1OCCCn1c(=O)sc2ccccc21 | -47.7 | -106.6 | 0.9 | 1.0 | -6.7 | -150.7 | . | .
